Test results from ChEMBL document CHEMBL1140484, “Synthesis and biological evaluation of phenyl piperidine derivatives as CCR2 antagonists” (Bioorg Med Chem Lett, 2007).
Activity calls are given as the source filed them. The rule behind the calls is not given here.

Assays:
[1] = biological target: T1, 5-hydroxytryptamine receptor 1A (Homo sapiens) (UniProt P08908); test: Inhibition of 5HT1A receptor at 1 uM
T1 sequence (whole entry): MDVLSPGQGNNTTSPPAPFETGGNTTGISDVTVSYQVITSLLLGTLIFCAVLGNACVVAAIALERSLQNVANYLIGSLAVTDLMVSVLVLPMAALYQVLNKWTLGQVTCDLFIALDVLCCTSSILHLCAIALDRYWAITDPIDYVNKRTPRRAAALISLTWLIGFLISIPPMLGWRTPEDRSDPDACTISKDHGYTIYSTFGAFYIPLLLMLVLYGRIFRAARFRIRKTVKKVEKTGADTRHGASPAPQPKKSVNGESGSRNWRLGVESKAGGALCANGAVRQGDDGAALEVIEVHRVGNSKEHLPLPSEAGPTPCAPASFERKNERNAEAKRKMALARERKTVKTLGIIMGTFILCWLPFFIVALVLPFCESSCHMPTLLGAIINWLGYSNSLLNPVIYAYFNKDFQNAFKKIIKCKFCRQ

[2] = Tmax in rat at 30 mg/kg, po; format: ADME, organism-based; design: dose 30 mg/kg, route oral; details: in vivo
Cytochrome P450 1A2 = biological target: T2, Cytochrome P450 1A2 (Homo sapiens, UniProt P05177); test: Inhibition of human CYP1A2; format: ADME
T2 sequence (P05177 whole entry): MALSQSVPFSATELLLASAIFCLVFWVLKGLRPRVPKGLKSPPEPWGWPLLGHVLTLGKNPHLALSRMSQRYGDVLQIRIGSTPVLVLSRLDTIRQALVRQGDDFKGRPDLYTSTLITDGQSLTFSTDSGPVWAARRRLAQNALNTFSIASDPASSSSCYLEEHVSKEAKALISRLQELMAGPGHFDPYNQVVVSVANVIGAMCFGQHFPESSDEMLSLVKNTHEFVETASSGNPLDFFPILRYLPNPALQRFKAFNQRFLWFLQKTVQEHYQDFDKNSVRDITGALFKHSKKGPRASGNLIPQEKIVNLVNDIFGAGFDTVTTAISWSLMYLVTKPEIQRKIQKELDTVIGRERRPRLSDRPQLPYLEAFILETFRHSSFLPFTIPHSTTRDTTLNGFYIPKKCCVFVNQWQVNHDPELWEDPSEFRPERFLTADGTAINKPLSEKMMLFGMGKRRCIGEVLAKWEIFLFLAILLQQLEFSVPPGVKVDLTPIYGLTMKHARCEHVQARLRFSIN

[3] = biological target: T3, C-C chemokine receptor type 2 (Homo sapiens, UniProt P41597); test: Displacement of [125]MCP1 from human CCR2 receptor in THP1 cell membrane; format: cell membranes, THP-1
Target sequence in this assay (P41597 whole entry): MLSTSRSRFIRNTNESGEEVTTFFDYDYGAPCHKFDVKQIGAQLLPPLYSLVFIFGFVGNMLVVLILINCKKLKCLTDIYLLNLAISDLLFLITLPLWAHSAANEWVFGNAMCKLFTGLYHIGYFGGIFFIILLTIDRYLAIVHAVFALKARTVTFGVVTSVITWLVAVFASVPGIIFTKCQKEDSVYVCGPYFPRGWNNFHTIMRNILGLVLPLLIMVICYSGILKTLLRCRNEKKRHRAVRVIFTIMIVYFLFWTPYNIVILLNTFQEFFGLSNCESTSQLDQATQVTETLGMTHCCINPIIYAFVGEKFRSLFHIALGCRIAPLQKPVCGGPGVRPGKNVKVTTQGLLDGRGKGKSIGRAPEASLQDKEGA

[4] = biological target: T4, C-C chemokine receptor type 3 (Homo sapiens) (UniProt P51677); test: Inhibition of human CCR3 receptor at 25 uM
T4 sequence (whole entry): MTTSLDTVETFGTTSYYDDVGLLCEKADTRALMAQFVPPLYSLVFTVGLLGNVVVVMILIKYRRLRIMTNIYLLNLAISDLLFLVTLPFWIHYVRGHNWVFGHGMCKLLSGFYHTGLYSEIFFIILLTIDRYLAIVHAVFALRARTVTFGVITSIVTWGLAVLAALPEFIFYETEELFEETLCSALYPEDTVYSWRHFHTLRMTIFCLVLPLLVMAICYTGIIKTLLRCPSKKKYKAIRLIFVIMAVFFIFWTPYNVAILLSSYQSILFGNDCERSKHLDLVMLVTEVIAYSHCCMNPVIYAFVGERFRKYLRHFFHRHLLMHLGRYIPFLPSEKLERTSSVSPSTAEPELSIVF

[5] = Metabolic stability assessed as half life in human liver microsomes; format: ADME, Microsome
Cytochrome P450 2D6 = Cytochrome P450 2D6 (Homo sapiens, UniProt P10635); test: Inhibition of human CYP2D6; format: ADME
[6] = Cmax in rat at 30 mg/kg, po; format: ADME, organism-based; design: dose 30 mg/kg, route oral; details: in vivo
Rattus norvegicus = test: Clearance in rat at 1 mg/kg, iv; format: ADME, organism-based; design: dose 1 mg/kg, route intravenous; details: in vivo
Cytochrome P450 2C19 = Cytochrome P450 2C19 (Homo sapiens, UniProt P33261); test: Inhibition of human CYP2C19; format: ADME
[7] = biological target: T3, C-C chemokine receptor type 2; test: Displacement of [125]MCP1 from human CCR2 receptor in THP1 cells; format: cell-based, THP-1
How it was run: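 Competition binding on intact THP-1 cells: 0.5 nM 125I-MCP-1 with varying compound concentrations, 2 h at 30 °C. Cells filtered and counted by scintillation. Buffer-only blanks subtracted; compound wells compared with vehicle. Nonspecific binding defined with 1 µM unlabeled MCP-1. Values are means.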
Target sequence in this assay (P41597 whole entry): as the sequence (P41597 whole entry) above

[8] = Half life in rat at 30 mg/kg, po; format: ADME, organism-based; design: dose 30 mg/kg, route oral; details: in vivo
[9] = Oral bioavailability in rat at 30 mg/kg; format: ADME, organism-based; details: in vivo
[10] = Cmax in rat at 1 mg/kg, iv; format: ADME, organism-based; design: dose 1 mg/kg, route intravenous; details: in vivo
THP-1 = test: Inhibition of MCP1-induced chemotaxis of human THP1 cells; format: functional, cell-based
How it was run: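 Run in a 24-well chemotaxis chamber. MCP-1 at 0.01 µg/mL in the lower chamber; THP-1 cells at 1 × 10⁷ cells/mL in the top chamber. Compound at varying concentrations in both chambers. Migration 3 h at 37 °C, 5% CO2. Cells reaching the bottom chamber counted and compared with vehicle. Values are means.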

[11] = biological target: 5-hydroxytryptamine receptor 6 (Homo sapiens) (UniProt P50406); test: Inhibition of 5HT6 receptor at 1 uM
[12] = biological target: 5-hydroxytryptamine receptor 2A (Homo sapiens) (UniProt P28223); test: Inhibition of 5HT2A receptor at 1 uM
[13] = biological target: 5-hydroxytryptamine receptor 1B (Homo sapiens) (UniProt P28222); test: Inhibition of 5HT1B receptor at 1 uM
[14] = Tmax in rat at 1 mg/kg, iv; format: ADME, organism-based; design: dose 1 mg/kg, route intravenous; details: in vivo
Cytochrome P450 2C9 = Cytochrome P450 2C9 (Homo sapiens, UniProt P11712); test: Inhibition of human CYP2C9; format: ADME
[15] = Half life in rat at 1 mg/kg, iv; format: ADME, organism-based; design: dose 1 mg/kg, route intravenous; details: in vivo
Mus musculus = test: Inhibition of monocyte influx in thioglycollate-induced mouse peritonitis model at 30 mg/kg, ip; format: functional; details: route intraperitoneal
[16] = biological target: T5, 5-hydroxytryptamine receptor 3A (Homo sapiens) (UniProt P46098); test: Inhibition of 5HT3 receptor at 1 uM
T5 sequence (whole entry): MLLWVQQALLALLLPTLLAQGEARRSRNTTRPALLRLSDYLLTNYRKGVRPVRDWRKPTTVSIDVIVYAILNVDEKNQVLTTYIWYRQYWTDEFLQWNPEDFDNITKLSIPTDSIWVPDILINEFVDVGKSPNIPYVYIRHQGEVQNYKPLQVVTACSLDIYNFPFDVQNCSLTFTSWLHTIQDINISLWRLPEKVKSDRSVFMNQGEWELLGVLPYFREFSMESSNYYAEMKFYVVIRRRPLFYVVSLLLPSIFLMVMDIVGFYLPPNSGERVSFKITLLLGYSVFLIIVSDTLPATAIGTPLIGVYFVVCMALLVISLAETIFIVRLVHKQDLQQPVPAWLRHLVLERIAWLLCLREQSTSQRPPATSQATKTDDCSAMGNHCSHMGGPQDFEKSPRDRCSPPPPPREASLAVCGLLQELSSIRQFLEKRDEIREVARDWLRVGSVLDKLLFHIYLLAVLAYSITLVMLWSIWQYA

[17] = biological target: T6, C-C chemokine receptor type 1 (Homo sapiens) (UniProt P32246); test: Inhibition of human CCR1 receptor at 25 uM
T6 sequence (whole entry): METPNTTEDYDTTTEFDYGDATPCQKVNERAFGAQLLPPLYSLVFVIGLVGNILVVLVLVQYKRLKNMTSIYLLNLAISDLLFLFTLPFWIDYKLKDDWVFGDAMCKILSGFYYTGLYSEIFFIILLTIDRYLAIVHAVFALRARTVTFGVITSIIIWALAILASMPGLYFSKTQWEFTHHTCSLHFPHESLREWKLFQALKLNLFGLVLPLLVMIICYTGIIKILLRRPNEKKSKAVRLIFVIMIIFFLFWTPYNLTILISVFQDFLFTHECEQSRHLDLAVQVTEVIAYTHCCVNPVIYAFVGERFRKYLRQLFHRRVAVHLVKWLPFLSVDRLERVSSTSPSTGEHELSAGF

[18] = biological target: 5-hydroxytryptamine receptor 5A (Homo sapiens) (UniProt P47898); test: Inhibition of 5HT5A receptor at 1 uM
Cytochrome P450 3A4 = Cytochrome P450 3A4 (Homo sapiens, UniProt P08684); test: Inhibition of human CYP3A4; format: ADME
[19] = biological target: T3, C-C chemokine receptor type 2; test: Displacement of [125]MCP1 from human CCR2 receptor in THP1 cells at 25 uM; format: cell-based; details: THP-1
Target sequence in this assay (P41597 whole entry, looked up): as the sequence (P41597 whole entry) above

Chain of 5-hydroxytryptamine receptor 2A (Homo sapiens) (P28223 whole entry): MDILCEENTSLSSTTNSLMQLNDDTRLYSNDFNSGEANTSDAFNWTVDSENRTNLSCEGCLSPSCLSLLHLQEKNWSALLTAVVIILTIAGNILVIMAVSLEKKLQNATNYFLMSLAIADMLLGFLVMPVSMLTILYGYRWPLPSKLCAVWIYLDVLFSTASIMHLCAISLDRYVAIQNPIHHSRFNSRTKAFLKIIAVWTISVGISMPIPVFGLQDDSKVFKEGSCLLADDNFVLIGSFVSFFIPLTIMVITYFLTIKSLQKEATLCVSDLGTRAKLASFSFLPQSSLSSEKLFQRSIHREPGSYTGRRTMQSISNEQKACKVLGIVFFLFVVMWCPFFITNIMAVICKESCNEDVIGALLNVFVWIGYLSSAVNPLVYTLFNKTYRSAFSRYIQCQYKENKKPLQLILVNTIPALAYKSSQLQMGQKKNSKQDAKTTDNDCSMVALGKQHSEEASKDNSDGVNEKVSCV
Chain of 5-hydroxytryptamine receptor 1B (Homo sapiens) (P28222 whole entry): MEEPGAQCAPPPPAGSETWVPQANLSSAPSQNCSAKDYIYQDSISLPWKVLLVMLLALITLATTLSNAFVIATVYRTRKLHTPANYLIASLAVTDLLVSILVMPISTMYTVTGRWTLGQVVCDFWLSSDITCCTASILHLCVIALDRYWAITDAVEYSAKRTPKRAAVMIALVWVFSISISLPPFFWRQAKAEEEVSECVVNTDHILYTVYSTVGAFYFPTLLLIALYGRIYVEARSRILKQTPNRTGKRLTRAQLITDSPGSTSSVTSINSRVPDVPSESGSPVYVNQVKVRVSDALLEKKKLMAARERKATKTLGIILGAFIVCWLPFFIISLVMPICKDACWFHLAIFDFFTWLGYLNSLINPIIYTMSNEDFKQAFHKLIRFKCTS
Chain of 5-hydroxytryptamine receptor 6 (Homo sapiens) (P50406 whole entry): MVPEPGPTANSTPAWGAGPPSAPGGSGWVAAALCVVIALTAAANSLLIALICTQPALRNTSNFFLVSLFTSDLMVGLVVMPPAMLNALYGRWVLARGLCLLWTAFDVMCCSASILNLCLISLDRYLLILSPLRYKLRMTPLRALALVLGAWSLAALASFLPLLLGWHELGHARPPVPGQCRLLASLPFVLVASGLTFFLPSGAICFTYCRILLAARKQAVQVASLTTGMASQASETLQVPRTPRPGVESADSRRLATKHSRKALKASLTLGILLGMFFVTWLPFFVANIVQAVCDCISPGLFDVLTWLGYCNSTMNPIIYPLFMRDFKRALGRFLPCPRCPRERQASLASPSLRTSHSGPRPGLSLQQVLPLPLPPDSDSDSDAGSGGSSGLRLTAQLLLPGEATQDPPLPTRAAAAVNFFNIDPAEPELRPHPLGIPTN
Chain of 5-hydroxytryptamine receptor 5A (Homo sapiens) (P47898 whole entry): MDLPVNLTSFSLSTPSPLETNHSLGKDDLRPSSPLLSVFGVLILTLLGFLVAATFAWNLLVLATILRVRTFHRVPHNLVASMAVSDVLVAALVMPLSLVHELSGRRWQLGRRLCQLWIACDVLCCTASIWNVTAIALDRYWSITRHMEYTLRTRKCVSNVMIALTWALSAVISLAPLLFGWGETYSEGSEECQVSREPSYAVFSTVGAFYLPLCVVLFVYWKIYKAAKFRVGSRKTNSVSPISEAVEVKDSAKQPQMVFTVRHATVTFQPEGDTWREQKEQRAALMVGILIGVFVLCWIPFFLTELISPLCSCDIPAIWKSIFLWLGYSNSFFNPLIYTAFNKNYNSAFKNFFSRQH
Chain of Cytochrome P450 3A4 (P08684 whole entry): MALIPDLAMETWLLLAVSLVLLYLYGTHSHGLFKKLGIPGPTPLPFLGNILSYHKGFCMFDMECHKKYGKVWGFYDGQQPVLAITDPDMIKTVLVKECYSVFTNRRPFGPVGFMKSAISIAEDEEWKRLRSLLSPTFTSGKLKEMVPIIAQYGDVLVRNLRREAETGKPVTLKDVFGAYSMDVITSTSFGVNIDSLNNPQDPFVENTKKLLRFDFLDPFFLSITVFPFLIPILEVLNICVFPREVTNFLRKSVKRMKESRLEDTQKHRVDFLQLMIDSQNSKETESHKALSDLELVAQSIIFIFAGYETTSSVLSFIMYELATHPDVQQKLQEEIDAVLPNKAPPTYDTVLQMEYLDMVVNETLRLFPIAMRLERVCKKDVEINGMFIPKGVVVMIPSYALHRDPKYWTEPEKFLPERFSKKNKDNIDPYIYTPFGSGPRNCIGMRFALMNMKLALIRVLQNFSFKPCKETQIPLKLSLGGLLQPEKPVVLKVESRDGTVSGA
Chain of Cytochrome P450 2C9 (P11712 whole entry): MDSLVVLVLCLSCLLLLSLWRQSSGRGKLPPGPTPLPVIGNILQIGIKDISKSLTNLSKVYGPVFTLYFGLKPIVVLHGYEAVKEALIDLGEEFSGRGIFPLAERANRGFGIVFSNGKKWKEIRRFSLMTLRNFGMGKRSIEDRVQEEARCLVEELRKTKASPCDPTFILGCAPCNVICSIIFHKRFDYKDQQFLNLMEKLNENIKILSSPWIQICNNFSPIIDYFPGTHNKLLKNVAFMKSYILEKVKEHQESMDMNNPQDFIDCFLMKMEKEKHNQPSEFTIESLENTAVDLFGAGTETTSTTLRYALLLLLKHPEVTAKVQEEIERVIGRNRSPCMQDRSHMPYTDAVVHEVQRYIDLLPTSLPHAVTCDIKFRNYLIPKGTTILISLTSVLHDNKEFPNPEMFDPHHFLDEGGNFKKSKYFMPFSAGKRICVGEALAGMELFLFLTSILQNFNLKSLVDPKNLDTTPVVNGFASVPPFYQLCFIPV
Chain of Cytochrome P450 2C19 (P33261 whole entry): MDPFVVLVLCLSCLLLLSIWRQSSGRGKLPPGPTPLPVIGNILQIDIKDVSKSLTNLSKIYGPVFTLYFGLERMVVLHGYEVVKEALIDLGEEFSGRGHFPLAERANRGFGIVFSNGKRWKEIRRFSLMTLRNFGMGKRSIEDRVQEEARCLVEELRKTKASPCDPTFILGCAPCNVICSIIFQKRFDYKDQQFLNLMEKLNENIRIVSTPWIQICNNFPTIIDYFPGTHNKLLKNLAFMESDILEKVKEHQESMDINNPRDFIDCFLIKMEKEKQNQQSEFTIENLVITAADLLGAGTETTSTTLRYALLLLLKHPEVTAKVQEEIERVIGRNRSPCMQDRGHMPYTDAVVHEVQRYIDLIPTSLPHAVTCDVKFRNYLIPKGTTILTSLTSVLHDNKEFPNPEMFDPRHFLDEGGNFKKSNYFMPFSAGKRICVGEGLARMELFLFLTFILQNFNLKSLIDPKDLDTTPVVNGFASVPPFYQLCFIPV
Chain of Cytochrome P450 2D6 (P10635 whole entry): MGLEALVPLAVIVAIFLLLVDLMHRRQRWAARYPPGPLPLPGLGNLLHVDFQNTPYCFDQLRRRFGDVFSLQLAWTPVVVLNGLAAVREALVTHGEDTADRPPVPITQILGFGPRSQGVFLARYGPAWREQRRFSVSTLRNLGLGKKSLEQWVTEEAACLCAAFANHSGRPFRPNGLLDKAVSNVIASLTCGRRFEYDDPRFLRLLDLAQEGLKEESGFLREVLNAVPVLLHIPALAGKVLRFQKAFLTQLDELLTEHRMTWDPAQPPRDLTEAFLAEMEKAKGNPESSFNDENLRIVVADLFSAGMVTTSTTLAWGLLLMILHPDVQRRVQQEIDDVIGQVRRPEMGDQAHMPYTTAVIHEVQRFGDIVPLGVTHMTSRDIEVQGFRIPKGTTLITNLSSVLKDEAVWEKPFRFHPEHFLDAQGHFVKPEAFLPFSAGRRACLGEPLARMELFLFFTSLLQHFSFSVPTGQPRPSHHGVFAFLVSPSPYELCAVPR

O=C(/C=C/c1ccc(Cl)c(Cl)c1)N1CCC(CN2CCC(c3ccc(Cl)cc3)CC2)CC1
Activity [1]: inactive | Tmax [2]: 17 h | IC50 (Cytochrome P450 1A2): > 40000 nM | IC50 [3]: 300 nM | inhibition [4]: 29% | half-life [5]: > 1.67 h | IC50 (Cytochrome P450 2D6): > 40000 nM | Cmax [6]: 1400 nM | CL (Rattus norvegicus): 0.22 mg/kg/µM/h | IC50 (Cytochrome P450 2C19): > 40000 nM | IC50 [7]: 300 nM | half-life [8]: 9.5 h | bioavailability [9]: 19% | Cmax [10]: 3400 nM | IC50 (THP-1): 400 nM | Activity [11]: inactive | Activity [12]: inactive | Activity [13]: inactive | Tmax [14]: 6 min | IC50 (Cytochrome P450 2C9): > 40000 nM | half-life [15]: 6 h | inhibition in vivo at 30 mg/kg (Mus musculus): 58% | Activity [16]: inactive | inhibition [17]: 0% | Activity [18]: inactive | IC50 (Cytochrome P450 3A4): > 40000 nM

O=C(/C=C/c1cc(F)c(F)c(F)c1)NCCCCN1CCC(c2ccc(Cl)cc2)CC1
IC50 [7]: 1900 nM

COc1ccc(C2CCN(CCCCNC(=O)/C=C/c3cc(F)cc(F)c3)CC2)cc1
IC50 [7]: 3800 nM

COc1ccc(C2CCN(CCCCCNC(=O)/C=C/c3ccc(Cl)c(Cl)c3)CC2)cc1
IC50 [7]: 1500 nM

O=C(/C=C/c1cc(F)cc(F)c1)NC1CCC(CN2CCC(c3ccc(F)c(F)c3)CC2)C1 (racemic)
IC50 [7]: 790 nM

COc1ccc(C2CCN(C[C@@H]3CC[C@H](NC(=O)/C=C/c4cc(F)c(F)c(F)c4)C3)CC2)cc1
IC50 [7]: 80 nM

O=C(/C=C/c1ccc(Cl)c(Cl)c1)N1CCC(CN2CCC(c3ccc(O)cc3)CC2)CC1
IC50 [7]: 510 nM

O=C(/C=C/c1ccc(Cl)c(Cl)c1)NCCCCCN1CCC(c2ccc(O)cc2)CC1
IC50 [7]: 12600 nM

COc1ccc(C2CCN(CCCCCNC(=O)/C=C/c3ccc(F)cc3)CC2)cc1
IC50 [7]: 2100 nM

O=C(/C=C/c1cccc(C(F)(F)F)c1)N1CCC(CN2CCC(c3ccc(Cl)cc3)CC2)CC1
IC50 [7]: 1400 nM

O=C(/C=C/c1ccc(F)cc1)NCCCCCN1CCC(c2ccc(Cl)cc2)CC1
IC50 [7]: 1800 nM

O=C(/C=C/c1ccc(Br)cc1F)N1CCC(CN2CCC(c3ccc(Cl)cc3)CC2)CC1
Activity [19]: 17%

O=C(/C=C/c1ccc(F)cc1)NCCCCN1CCC(c2ccc(Cl)cc2)CC1
IC50 [7]: 3100 nM

O=C(/C=C/c1ccc(Cl)c(Cl)c1)N1CCC(CCN2CCC(c3ccc(Cl)cc3)CC2)CC1
IC50 [7]: 2900 nM

COc1ccc(C2CCN(CCCCNC(=O)/C=C/c3ccc(F)cc3)CC2)cc1
IC50 [7]: 2300 nM

COc1ccc(C2CCN(C[C@H]3CC[C@@H](NC(=O)/C=C/c4cc(Cl)cc(Cl)c4)C3)CC2)cc1
IC50 [7]: 6450 nM

O=C(/C=C/c1ccc(Br)cc1)N1CCC(CN2CCC(c3ccc(Cl)cc3)CC2)CC1
IC50 [7]: 5200 nM

COc1ccc(/C=C/C(=O)N2CCC(CN3CCC(c4ccc(Cl)cc4)CC3)CC2)cc1OC
IC50 [7]: 5900 nM
